# Screening data as filed in PubChem.
# Most compounds without a hit are left out; they make up all but 2.4% or so of the library.
# Calb FLC = affects C. albicans growth with fluconazole; actives 0.57% (n = 300,000); growth inhibition, % (no concentration beside the values); C. albicans CaCi-2 (fluconazole-resistant clinical isolate) + fluconazole, Alamar Blue growth, 48 h;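 active = growth inhibition above about 58% in most replicates, limit read from the data, passing the limit was not always enough; inconclusive = exactly half the replicates above a set limit; inactive = most replicates below a set limit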;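 also: all wells also contain fluconazole at 8 µg/ml as a sub-toxic cotreatment; 0% = median of DMSO wells and 100% = median of geldanamycin control wells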
# SR-BI DiI-HDL act = activators of SR-BI mediated HDL lipid uptake. CHO ldlA[mSR-BI] cells, DiI-HDL uptake fluorescence, 3 h; 100 = double the neutral-control signal. actives 0.096% (n = 320,000). activation, % at 12.5 µM;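 active = mean replicate activation of at least 60% and every replicate at or above 60%; inconclusive = mean or all-replicate condition met, but not both; inactive = mean below 60% and not all replicates reaching 60%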;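 also: 0% = median plate neutral-control signal and 100% = twice that signal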
#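 System: CHO ldlA[mSR-BI] cells / Medium: HEPES-buffered (25 mM, pH 7.4) F12 plus 0.5% BSA / Probe or stimulus: labelled HDL, 10 µg/mL / Doses: single compound concentration, delivered by pin transfer / Schedule: 3 h, 37 °C / Measured by: DiI fluorescence, bottom read / Measure: cell-associated DiI fluorescence as measure of HDL uptake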
# SR-BI DiI inh = mouse SR-BI HDL lipid transfer inhibition; Q61009; inhibition, % at 12.5 µM; actives 0.96% (n = 320,000); ldlA[mSR-BI] CHO cells, DiI-HDL uptake fluorescence, 3 h;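 active = mean replicate inhibition of at least 70% and a set share of replicates each scoring 70 or more; inconclusive = meets just one of the two criteria; inactive = fails both criteria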;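 also: 0% = median of neutral control wells and 100% = median of positive control wells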
# Target sequence (Q61009 whole entry, looked up): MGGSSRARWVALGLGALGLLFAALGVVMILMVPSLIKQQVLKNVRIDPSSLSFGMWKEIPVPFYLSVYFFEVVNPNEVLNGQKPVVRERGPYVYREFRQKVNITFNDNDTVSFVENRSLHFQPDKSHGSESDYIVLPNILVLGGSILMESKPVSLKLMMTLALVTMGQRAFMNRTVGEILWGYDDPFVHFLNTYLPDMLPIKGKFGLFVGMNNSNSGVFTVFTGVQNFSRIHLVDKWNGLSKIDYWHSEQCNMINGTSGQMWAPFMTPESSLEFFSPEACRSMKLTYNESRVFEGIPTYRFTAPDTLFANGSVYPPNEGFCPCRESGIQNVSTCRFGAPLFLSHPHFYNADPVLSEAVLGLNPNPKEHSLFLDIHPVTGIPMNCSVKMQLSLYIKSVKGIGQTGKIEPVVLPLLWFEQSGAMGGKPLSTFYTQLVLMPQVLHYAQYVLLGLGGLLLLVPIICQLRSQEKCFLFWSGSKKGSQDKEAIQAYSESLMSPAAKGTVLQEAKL
# m5-HT2A agonist = agonists of mouse serotonin 5-HT2A receptor (HTR2A); P35363; CHO-K1 mHTR2A beta-arrestin complementation, luminescence; percent of 30 µM serotonin response; activation, % at 7.6 µM; actives 0.66% (n = 360,000);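 active = activation above a run cutoff, the mean activation of all tested compounds plus 3 SD, cut at about 14% in these data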;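 also: 0% = plate median of compound wells and 100% = 30 µM serotonin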
# beta cell repl = induces beta-cell replication in MIN6 cells; MIN6 cells proliferation, ATPlite luminescence, 48 h; cells starved in 0.2% serum; 100% = growth in 10% serum; proliferation, % at 10 µM; actives 0.29% (n = 330,000);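 active = compounds whose signal lies at least 3.5 SD above the mean of all wells on their plate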;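 also: 0% = DMSO-treated cells in low-serum medium and 100% = 10% serum control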
# Ins promoter up = MIN6 insulin promoter up-regulation | MIN6 insulin promoter-GFP reporter, high-content imaging; hits give high values | z-score at 5 µM | actives 0.3% (n = 190,000);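 active = z-score above 3 at 5 µM with at least 500 cells counted in the well; inconclusive = wells under 500 cells, flagged as cytotoxic or low count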
# * marks the source's active call; other numbers are inactive results; ? = inconclusive; / = not tested or not shown.
SMILES,Calb FLC,SR-BI DiI-HDL act,SR-BI DiI inh,m5-HT2A agonist,beta cell repl,Ins promoter up
COc1ccc(CCC(=O)Nc2c(-c3ccc(N(C)C)cc3)[nH][nH]c2=O)cc1,/,/,/,16*,/,/
O=C(NNC(=O)c1cc(-c2ccc(Cl)cc2)nc2ccccc12)c1csc(N2CCOCC2)n1,82*,-38,38,2,-4,/
CCc1ccc2oc(=O)cc(CN3CCCCC3)c2c1,7,-19,19,11,-2,/
O=C(O)C[C@H](O)C[C@H](O)/C=C/c1c(C2CC2)nc2ccccc2c1-c1ccc(F)cc1,103*,/,/,/,/,/
Cc1nn(-c2ccccc2)c(C)c1/C=N/NC(=O)CSc1nc2ccccc2c(=O)n1-c1ccc(Br)cc1,2,-74,74*,-5,-5,-0.49
CN(CC(=O)Nc1ccc(F)c(F)c1F)C(=O)CCCSc1nc2ccccc2[nH]1,-6,-14,14,-3,4,/
CN(C)c1ccc(P(=O)(OCc2ccccc2)C(O)c2ccccc2)cc1 (stereo not given),1,27,-27,2,1,-0.16
CCCCCc1ccc(OCCCC[n+]2cccc(C)c2)c(CCCCC)c1,106*,29,-29,-5,-5,?
COc1ccc(S(=O)(=O)Nc2ccccc2C(=O)NCc2ccco2)cc1,4,9,-9,-4,-1,0.49
Cc1ccc2oc(-c3cccc(NC(=O)Cn4cnc5c(=O)n(C)c(=O)n(C)c54)c3)nc2c1,122*,/,/,/,-4,-2.6
CC(=O)c1c(C)[nH]c(C(=O)OCc2csc(CC(=O)Nc3ccccc3C)n2)c1C,/,-73,73*,5,0,/
O=c1[nH]c2ccc(Cl)cc2c(-c2ccccc2)c1N1CCOCC1,-5,/,/,4,-5,0.86
CCOc1ccc(Nc2cc3n(c(=O)n2)CCc2cc(OC)c(OC)cc2-3)cc1,-24,-20,20,3,-2,/
CCc1cc(Cn2nc(-c3ccccc3)cc2C(=O)NCc2cccc(Br)c2)on1,/,2,-2,-4,-6,/
CC[C@@H](C)[C@H](NC(=O)Cc1c(C)c2cc3c(C)coc3c(C)c2oc1=O)C(=O)O,-3,/,/,-3,-2,/
CC(=O)Nc1cccc(NC(=O)C2CCCN2C(=O)Nc2ccc(Cl)cc2)c1 (stereo not given),114*,-18,18,5,-3,-0.94
COc1ccc(/C=C2\CCC/C(=C\c3ccc(OC)c(OC)c3OC)C2=O)c(OC)c1OC,6,-74,74*,-4,-6,/
O=C(N/N=C/c1cc(Br)ccc1O)c1ccccc1Cl,89*,-84,84*,-6,-3,-0.17
O=C(CCc1ccccc1)NC1CCSC1=O (stereo not given),5,28,-28,2,-3,1.2
O=C(NC1CCCCCC1)C1CCCN1S(=O)(=O)c1cccc2cccnc12 (stereo not given),7,16,-16,-8,4,0.69
O=C1N/C(=N/Nc2ccccc2)S/C1=C\c1ccccc1,-14,1,-1,-5,-5,3.2*
O=C(Cn1cnc2c(nnn2Cc2ccc(F)cc2)c1=O)NC1CCCC1,100*,29,-29,0,-1,-0.08
Cc1cc(C(=O)N/N=C/c2cc(N=Nc3ccccc3)ccc2O)n[nH]1,-1,-115,115*,-2,/,-0.13
COc1c(Br)cc(Br)cc1/C=N/NC(=O)c1cccnc1,-4,-8,8,-7,-3,/
Cc1c(NC(=O)c2cc(-c3ccc(F)cc3)nc3ccccc23)c(=O)n(-c2ccccc2)n1C,/,-86,86*,-3,-2,/
SMILES,Calb FLC,SR-BI DiI-HDL act,SR-BI DiI inh,m5-HT2A agonist,beta cell repl,Ins promoter up
O=C(CCN1C(=O)C2C3CCC(C3)C2C1=O)Nc1ccc(F)cc1 (stereo not given),3,10,-10,3,-3,/
CCc1ccc2c(c1)C(c1ccc([N+](=O)[O-])cc1)=NNC(c1ccc(C)cc1)=N2,-16,-75,75*,-3,-2,0.46
O=[N+]([O-])c1ccc(O)c(/C=N/NC(=S)Nc2ccc(Cl)cc2Cl)c1,101*,-105,105*,-7,-6,0.94
COc1ccc(CN2CCN(Cc3ccc(C)cc3)CC2)c(OC)c1,-4,10,-10,-8,1,/
CCCCN(CCCC)c1ncnc2nc[nH]c12,-17,-7,7,-2,3,-0.68
CCOc1cc(N2CCOCC2)c(OCC)cc1NC(=O)c1nc2nc(C)cc(C)n2n1,101*,-62,62,8,-3,-1.4
Nc1ccc(C(=O)N/N=C/c2sc(N3CCOCC3)nc2-c2ccccc2)cc1,5,-27,27,3,1,-4.1
COc1ccc(/C=C/C(=O)NCC(=O)N/N=C/c2cc(Br)ccc2OCc2ccccc2)cc1,-1,-79,79*,2,0,-0.54
CCN(CC)c1ccc(/C=C(/C#N)c2nc3ccccc3[nH]2)c(OC(C)C)c1,40,-94,94*,3,-4,/
CN(C(=O)C1CCC(=O)N(CCCN2CCCC2=O)C1)C(C1CC1)C1CC1 (stereo not given),-1,6,-6,-1,-1,/
CCNc1nc(N)nc(-c2cc(Cl)ccc2O)n1,80*,-13,13,-4,-1,-0.87
CCCN(C(=O)c1cccc(S(=O)(=O)N2CCN(C)CC2)c1)c1c(N)n(Cc2ccccc2)c(=O)[nH]c1=O,0,36,-36,-1,3,/
CCN(CC)CCNC(=O)c1ccc(NC(=O)c2ccc(-n3cncn3)c([N+](=O)[O-])c2)cc1,/,/,/,5,/,/
COc1cc2ccccc2cc1C(=O)OCC(=O)N(CC(C)C)c1c(N)n(Cc2ccccc2)c(=O)[nH]c1=O,-3,-80,80*,2,-4,/
Cc1ccc(C(=O)NNC(=O)c2cc3ccccc3cc2O)cc1,91*,-123,123*,2,-2,/
O=C(Nc1ccc(F)c(Cl)c1)c1cc(C2CCCCN2C(=O)c2ccc3c(c2)CCO3)on1 (stereo not given),/,/,/,-3,/,/
COc1cc(C(N)=O)cc(Cl)c1OCc1ccccc1,-7,13,-13,-5,1,-0.01
COc1cccc(N2CCN(C(=O)CN3C(=O)NC4(CCCC4)C3=O)CC2)c1,5,-12,12,-2,-5,/
CCOc1ccccc1Nc1nc(-c2sc(NC(=O)c3ccco3)nc2C)cs1,7,-58,58,-7,-6,-1.1
COc1ccc(CN2CCN(Cc3ccccc3F)CC2)c(OC)c1,4,3,-3,-2,3,/
COc1cccc(C(=O)CN2C(=O)C(C)(C)Oc3ccc(C(=O)N4CCCCCC4)cc32)c1,6,-8,8,1,-2,3.6*
CN(C)c1ccc(/C=C/c2ccc3ccccc3[n+]2C)cc1,103*,12,-12,-1,0,?
